Measurements reported in ChEMBL document CHEMBL1759999, “Exploration of (S)-3-aminopyrrolidine as a potentially interesting scaffold for discovery of novel Abl and PI3K dual inhibitors” (Eur J Med Chem, 2011).
The source made the active and inactive calls. No cut-off for these calls is given here.

Experiments:
K562 [1] = experiment: Cytotoxicity against human K562 cells after 48 hrs by MTT assay; format: functional, cell-based; conditions: K562, 48 h
How it was run: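 K562 cells grown in DMEM with 10% FBS plus penicillin and streptomycin, humidified air, 37 °C, 5% CO2. Cells seeded in 96-well plates and exposed to compounds at varying concentrations for 48 h. Viability read by MTT. IC50 derived from inhibition rates at each concentration. Values are means of three experiments.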

[2] = biological target: Tyrosine-protein kinase ABL2 (Homo sapiens) (UniProt P42684); experiment: Inhibition of Abl2 at 20 uM after 1 hr by luminescence assay
How it was run: (§1)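 Kinase incubated with substrate, test compound and ATP in a final buffer of 25 mM HEPES. Controls were staurosporine for Abl and PI103 for PI3K.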

[3] = biological target: Phosphatidylinositol 4,5-bisphosphate 3-kinase catalytic subunit alpha isoform (Homo sapiens) (UniProt P42336); experiment: Inhibition of PI3Kalpha at 20 uM after 1 hr by luminescence assay; how it was run: as §1
K562 [4] = experiment: Induction of apoptosis in human K562 cells at 5 uM after 24 hrs by annexin V-FITC/propidium iodide staining by flow cytometry; format: functional, cell-based
How it was run: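 K562 cells were treated for 24 h, then untreated and treated cells were collected by centrifugation and washed twice with ice-cold PBS. Phosphatidylserine surface exposure was measured by Annexin V-FITC binding, with PI staining for membrane integrity. Read-out was flow cytometry.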

Chain of Phosphatidylinositol 4,5-bisphosphate 3-kinase catalytic subunit alpha isoform (Homo sapiens) (P42336 whole entry, canonical isoform): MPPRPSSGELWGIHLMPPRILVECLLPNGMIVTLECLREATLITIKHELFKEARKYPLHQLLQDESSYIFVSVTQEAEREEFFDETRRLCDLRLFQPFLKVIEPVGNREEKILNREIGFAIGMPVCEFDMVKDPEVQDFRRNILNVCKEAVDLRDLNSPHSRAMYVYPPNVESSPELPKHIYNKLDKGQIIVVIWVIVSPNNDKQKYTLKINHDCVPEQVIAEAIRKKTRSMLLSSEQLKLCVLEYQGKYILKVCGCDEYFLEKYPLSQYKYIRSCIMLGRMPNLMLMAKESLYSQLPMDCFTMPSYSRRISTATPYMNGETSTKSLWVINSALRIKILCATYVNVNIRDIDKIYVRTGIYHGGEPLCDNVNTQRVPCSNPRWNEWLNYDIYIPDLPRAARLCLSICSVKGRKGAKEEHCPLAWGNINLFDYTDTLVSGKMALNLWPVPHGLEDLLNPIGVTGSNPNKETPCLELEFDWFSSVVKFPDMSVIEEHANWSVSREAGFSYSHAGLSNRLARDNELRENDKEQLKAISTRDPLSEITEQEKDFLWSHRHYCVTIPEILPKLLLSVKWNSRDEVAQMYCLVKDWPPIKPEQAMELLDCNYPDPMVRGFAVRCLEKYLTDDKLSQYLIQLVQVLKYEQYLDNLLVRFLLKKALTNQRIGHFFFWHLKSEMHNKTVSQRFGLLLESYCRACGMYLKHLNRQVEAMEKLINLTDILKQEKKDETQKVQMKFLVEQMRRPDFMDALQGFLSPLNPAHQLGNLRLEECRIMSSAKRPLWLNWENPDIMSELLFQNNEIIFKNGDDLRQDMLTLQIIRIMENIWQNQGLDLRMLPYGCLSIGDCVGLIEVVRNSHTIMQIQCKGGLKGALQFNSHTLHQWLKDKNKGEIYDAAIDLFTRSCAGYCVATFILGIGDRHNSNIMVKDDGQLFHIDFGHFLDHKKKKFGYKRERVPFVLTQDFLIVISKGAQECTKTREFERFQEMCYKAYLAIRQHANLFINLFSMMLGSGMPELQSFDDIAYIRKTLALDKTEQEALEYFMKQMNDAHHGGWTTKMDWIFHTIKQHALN
Chain of Tyrosine-protein kinase ABL2 (Homo sapiens) (P42684 whole entry): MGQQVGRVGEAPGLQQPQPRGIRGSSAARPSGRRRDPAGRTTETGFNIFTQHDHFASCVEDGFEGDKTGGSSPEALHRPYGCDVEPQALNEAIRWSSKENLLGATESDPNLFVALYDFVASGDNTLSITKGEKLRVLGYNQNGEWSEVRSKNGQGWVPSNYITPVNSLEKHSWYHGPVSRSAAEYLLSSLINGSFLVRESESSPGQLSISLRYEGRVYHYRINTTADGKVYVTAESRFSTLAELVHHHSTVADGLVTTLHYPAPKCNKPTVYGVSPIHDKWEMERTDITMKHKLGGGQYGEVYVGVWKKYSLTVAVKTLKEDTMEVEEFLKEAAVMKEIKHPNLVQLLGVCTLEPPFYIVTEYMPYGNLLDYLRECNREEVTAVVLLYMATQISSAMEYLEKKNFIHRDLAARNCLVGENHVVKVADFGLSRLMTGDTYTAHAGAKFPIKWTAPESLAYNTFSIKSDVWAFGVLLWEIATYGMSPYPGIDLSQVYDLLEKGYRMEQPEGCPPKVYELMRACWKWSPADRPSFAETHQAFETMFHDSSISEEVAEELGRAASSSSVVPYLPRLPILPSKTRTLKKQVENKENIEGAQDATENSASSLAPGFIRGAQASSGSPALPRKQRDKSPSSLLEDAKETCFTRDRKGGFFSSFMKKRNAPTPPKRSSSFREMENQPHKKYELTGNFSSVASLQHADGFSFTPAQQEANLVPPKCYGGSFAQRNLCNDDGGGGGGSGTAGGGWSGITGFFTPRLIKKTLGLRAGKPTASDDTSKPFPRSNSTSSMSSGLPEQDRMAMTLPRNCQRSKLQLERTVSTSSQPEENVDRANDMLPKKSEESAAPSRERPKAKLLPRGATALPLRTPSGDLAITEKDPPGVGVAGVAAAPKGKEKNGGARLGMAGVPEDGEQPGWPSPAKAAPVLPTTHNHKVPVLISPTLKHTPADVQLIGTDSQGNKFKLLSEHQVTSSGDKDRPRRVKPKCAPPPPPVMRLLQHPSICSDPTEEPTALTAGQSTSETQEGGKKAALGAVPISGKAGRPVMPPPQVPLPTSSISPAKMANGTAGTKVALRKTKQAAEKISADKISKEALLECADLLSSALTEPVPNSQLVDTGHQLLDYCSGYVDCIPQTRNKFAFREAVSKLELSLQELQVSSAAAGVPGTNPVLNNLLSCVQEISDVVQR

Cc1ccc(CN2CCN(C(=O)CN[C@H]3CCN(S(=O)(=O)Cc4ccccc4)C3)CC2)cc1
IC50 (K562 [1]): 8.2 µM

O=C(CN[C@H]1CCN(S(=O)(=O)Cc2ccccc2)C1)N1CCN(Cc2ccc(Cl)cc2)CC1
IC50 (K562 [1]): 9.2 µM

O=C(CN[C@H]1CCN(S(=O)(=O)Cc2ccccc2)C1)N1CCN(Cc2ccccc2F)CC1
IC50 (K562 [1]): 12.6 µM

O=C(CN[C@H]1CCN(S(=O)(=O)Cc2ccccc2)C1)N1CCN(Cc2ccc(Cl)cc2Cl)CC1
inhibition [2]: 4.92% | inhibition [3]: 16.4% | Activity (K562 [4]): inactive | IC50 (K562 [1]): 4.3 µM

COc1cccc(CN2CCN(C(=O)CN[C@H]3CCN(S(=O)(=O)Cc4ccccc4)C3)CC2)c1
IC50 (K562 [1]): 60.8 µM

O=C(CN[C@H]1CCN(S(=O)(=O)Cc2ccccc2)C1)N1CCN(Cc2ccccc2Cl)CC1
IC50 (K562 [1]): 9 µM

Cc1cc(C)c(CN2CCN(C(=O)CN[C@H]3CCN(S(=O)(=O)Cc4ccccc4)C3)CC2)c(C)c1
inhibition [2]: 1.39% | inhibition [3]: 13.5% | Activity (K562 [4]): inactive | IC50 (K562 [1]): 3.3 µM

O=C(CN[C@H]1CCN(S(=O)(=O)Cc2ccccc2)C1)N1CCN(Cc2cccc(Cl)c2)CC1
IC50 (K562 [1]): 8.6 µM

O=C(CN[C@H]1CCN(S(=O)(=O)Cc2ccccc2)C1)N1CCN(Cc2c(F)cccc2Cl)CC1
IC50 (K562 [1]): 65.8 µM

COc1ccc(CN2CCN(C(=O)CN[C@H]3CCN(S(=O)(=O)Cc4ccccc4)C3)CC2)cc1
IC50 (K562 [1]): 50.9 µM

Cc1ccccc1CN1CCN(C(=O)CN[C@H]2CCN(S(=O)(=O)Cc3ccccc3)C2)CC1
IC50 (K562 [1]): 10.2 µM

O=C(CN[C@H]1CCN(S(=O)(=O)Cc2ccccc2)C1)N1CCN(Cc2cccc(C(F)(F)F)c2)CC1
inhibition [2]: 4.49% | inhibition [3]: 12.1% | Activity (K562 [4]): inactive | IC50 (K562 [1]): 3.6 µM

COc1cc(CN2CCN(C(=O)CN[C@H]3CCN(S(=O)(=O)Cc4ccccc4)C3)CC2)cc(OC)c1
IC50 (K562 [1]): 33.8 µM

O=C(CN[C@H]1CCN(S(=O)(=O)Cc2ccccc2)C1)N1CCN(Cc2c(Cl)cccc2Cl)CC1
IC50 (K562 [1]): 28.4 µM

Cc1ccc(NC(=O)c2ccc(CN3CCN(C)CC3)cc2)cc1Nc1nccc(-c2cccnc2)n1 [IMATINIB]
IC50 (K562 [1]): 0.58 µM

O=C(CN[C@H]1CCN(S(=O)(=O)Cc2ccccc2)C1)N1CCN(Cc2cccc(F)c2)CC1
IC50 (K562 [1]): 13.2 µM

COc1cc(CN2CCN(C(=O)CN[C@H]3CCN(S(=O)(=O)Cc4ccccc4)C3)CC2)cc(OC)c1OC
IC50 (K562 [1]): 93 µM

O=C(CN[C@H]1CCN(S(=O)(=O)Cc2ccccc2)C1)N1CCN(Cc2ccccc2)CC1
IC50 (K562 [1]): 9.5 µM

Cc1cccc(CN2CCN(C(=O)CN[C@H]3CCN(S(=O)(=O)Cc4ccccc4)C3)CC2)c1
IC50 (K562 [1]): 11.3 µM

Oc1cccc(-c2nc(N3CCOCC3)c3oc4ncccc4c3n2)c1
inhibition [3]: 98.1%

O=C(CN[C@H]1CCN(S(=O)(=O)Cc2ccccc2)C1)N1CCN(Cc2ccc(F)cc2)CC1
IC50 (K562 [1]): 14.3 µM

CN[C@@H]1C[C@H]2O[C@@](C)([C@@H]1OC)n1c3ccccc3c3c4c(c5c6ccccc6n2c5c31)C(=O)NC4
inhibition [2]: 90.2%
